Our source for the Ratio and inhibition of growth values is ChEMBL document CHEMBL1811799, “Jatrophane diterpenes from Euphorbia esula as antiproliferative agents and potent chemosensitizers to overcome multidrug resistance” (J Nat Prod, 2011).

For data set [1], the target named is T1, ATP-dependent translocase ABCB1 (Homo sapiens, UniProt P08183). The data set can be described thus: Inhibition of MDR1-mediated rhodamine 123 uptake expressed in mouse L5178Y cells transfected with pHa MDR1/A assessed as fluorescence activity ratio at 4 ug/mL by flow cytometry relative to untreated control. It is filed as cell-based. The gist of the method: (§1)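 Mouse L5178 lymphoma cells transfected with pHa MDR1/A retrovirus were kept under 60 ng/mL colchicine, alongside L5178Y parent cells, in McCoy's 5A medium with 10% horse serum. Cells at 2×10^6/mL in serum-free medium were preincubated with compound (4.0 or 40.0 μg/mL, in DMSO) for 10 min at room temperature. Rhodamine 123 was then added (5.2 μM final) for 20 min at 37 °C, and cells were washed and measured by flow cytometry. R compares treated versus untreated MDR cells relative to parental cells. Verapamil served as positive control.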
T1 sequence (P08183 whole entry): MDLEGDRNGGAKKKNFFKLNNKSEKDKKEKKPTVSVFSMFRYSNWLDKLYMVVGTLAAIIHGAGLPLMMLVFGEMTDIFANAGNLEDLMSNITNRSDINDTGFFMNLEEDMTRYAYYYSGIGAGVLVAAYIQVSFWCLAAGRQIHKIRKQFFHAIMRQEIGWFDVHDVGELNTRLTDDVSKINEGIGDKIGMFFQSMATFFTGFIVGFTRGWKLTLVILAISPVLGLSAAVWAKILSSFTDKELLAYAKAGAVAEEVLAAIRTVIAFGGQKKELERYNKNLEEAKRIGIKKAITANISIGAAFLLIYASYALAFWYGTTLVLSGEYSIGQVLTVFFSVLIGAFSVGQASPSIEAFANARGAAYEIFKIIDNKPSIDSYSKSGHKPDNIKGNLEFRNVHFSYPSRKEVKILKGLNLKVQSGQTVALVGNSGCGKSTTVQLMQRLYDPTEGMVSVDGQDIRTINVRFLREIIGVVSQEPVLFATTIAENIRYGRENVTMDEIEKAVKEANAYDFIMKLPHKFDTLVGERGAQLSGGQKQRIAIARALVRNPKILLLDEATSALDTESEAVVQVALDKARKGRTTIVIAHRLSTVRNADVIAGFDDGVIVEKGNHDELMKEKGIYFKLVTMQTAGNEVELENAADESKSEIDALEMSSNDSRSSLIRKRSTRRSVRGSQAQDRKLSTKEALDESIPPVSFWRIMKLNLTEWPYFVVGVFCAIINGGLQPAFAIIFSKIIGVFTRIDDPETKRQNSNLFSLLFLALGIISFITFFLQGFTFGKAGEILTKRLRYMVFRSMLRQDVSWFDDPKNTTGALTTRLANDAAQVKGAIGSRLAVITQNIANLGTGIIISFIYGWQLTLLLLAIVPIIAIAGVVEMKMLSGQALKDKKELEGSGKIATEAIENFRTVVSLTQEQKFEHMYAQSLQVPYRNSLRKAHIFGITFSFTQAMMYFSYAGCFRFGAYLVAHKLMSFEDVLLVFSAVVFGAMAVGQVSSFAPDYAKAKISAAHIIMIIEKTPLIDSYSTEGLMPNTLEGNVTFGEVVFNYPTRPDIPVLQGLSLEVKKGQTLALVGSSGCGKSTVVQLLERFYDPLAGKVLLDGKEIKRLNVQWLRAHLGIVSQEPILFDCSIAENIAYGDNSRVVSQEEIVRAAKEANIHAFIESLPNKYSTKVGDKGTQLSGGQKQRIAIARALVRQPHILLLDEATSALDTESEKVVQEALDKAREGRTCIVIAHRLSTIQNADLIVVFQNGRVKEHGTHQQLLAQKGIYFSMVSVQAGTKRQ
In general terms: Flow cytometry measures light scatter and fluorescence of single cells or particles in a stream.

Data set [2] has as its system MCF7. As to the kind of experiment: Antiproliferative activity against human MCF7 cells assessed as growth inhibition at 10 ug/mL after 72 hrs by MTT assay. Particulars: MCF7, 72 h, read-out: GI. It counts as functional. The gist of the method:
(§2)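 MTT assay on human HeLa, Ishikawa and MCF7 cells seeded at 5000/well and left to attach overnight. Medium was then replaced with medium containing test substances (DMSO stocks, final DMSO up to 0.3%). After 72 h, MTT was added for 4 h, formazan was dissolved in DMSO and absorbance read at 545 nm. Untreated cells served as negative control and cisplatin as positive control. Two plates were run, each with at least five parallel wells.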
(Tetrazolium assays rely on reduction of a dye to a coloured formazan, in cell work by metabolically active cells.)

Data set [3] deals with HeLa. As to the kind of experiment: Antiproliferative activity against human HeLa cells assessed as growth inhibition at 30 ug/mL after 72 hrs by MTT assay. It is filed as functional. The conditions noted are these: read-out: GI. The method in brief:
as §2

Data set [4] relates to Ishikawa. The data set can be described thus: Antiproliferative activity against human Ishikawa cells assessed as growth inhibition at 30 ug/mL after 72 hrs by MTT assay. It is filed as functional. Particulars: read-out: GI. The method in brief: as §2
Data set [5] concerns MCF7. The data set can be described thus: Antiproliferative activity against human MCF7 cells assessed as growth inhibition at 30 ug/mL after 72 hrs by MTT assay. It is filed as functional. Particulars: MCF7, 72 h, read-out: GI. The gist of the method: as §2
Data set [6] concerns the target T1, ATP-dependent translocase ABCB1. As to the kind of experiment: Inhibition of MDR1-mediated rhodamine 123 uptake expressed in mouse L5178Y cells transfected with pHa MDR1/A assessed as fluorescence activity ratio at 40 ug/mL by flow cytometry relative to untreated control. It counts as cell-based. The gist of the method:
as §1

Data set [7] deals with HeLa. As to the kind of experiment: Antiproliferative activity against human HeLa cells assessed as growth inhibition at 10 ug/mL after 72 hrs by MTT assay. The conditions noted are these: read-out: GI. It is filed as functional. The gist of the method: as §2
The subject of data set [8] is Ishikawa. As to the kind of experiment: Antiproliferative activity against human Ishikawa cells assessed as growth inhibition at 10 ug/mL after 72 hrs by MTT assay. It is filed as functional. Particulars: read-out: GI. The gist of the method:
as §2

In the case of `C=C1[C@H](OC(=O)C(C)C)[C@@H](OC(C)=O)[C@@H](OC(C)=O)C(C)(C)[C@@H]2O[C@](O)([C@H](C)[C@@H]2OC(C)=O)[C@@]2(OC(C)=O)C[C@@](C)(OC(C)=O)[C@H](OC(C)=O)[C@@H]2[C@H]1OC(C)=O`, the Ratio in data set [1] is 1.4; in data set [6], 1. Besides, the inhibition of growth at 10 µg/mL came out at 9.8% with MCF7 [2], 10.6% in the data set with HeLa [7] and 12% in the data set on Ishikawa [8]. For the same compound, the inhibition of growth at 30 µg/mL amounted to 17.8% with HeLa [3], 17.7% in the data set on Ishikawa [4] and 11.4% in the data set on MCF7 [5].

For `C=C1[C@H](OC(=O)C(C)C)CC(=O)C(C)(C)/C=C/[C@@H](C)C(=O)[C@@]2(OC(C)=O)C[C@H](C)[C@H](OC(C)=O)[C@@H]2[C@H]1OC(C)=O`, the Ratio was determined as 24.9 in data set [1] and 52.5 in data set [6]. Besides, the inhibition of growth at 10 µg/mL with MCF7 [2] is 46.8%; in the data set on HeLa [7], 19.1%; with Ishikawa [8], 18.4%. Besides, the figures for the inhibition of growth at 30 µg/mL in the data set with HeLa [3], in the data set with Ishikawa [4] and in the data set with MCF7 [5] were 64.5%, 98.4% and 81.4%, respectively.

In the case of `C=C1[C@H](OC(=O)C(C)C)C[C@@H](OC(=O)c2cccnc2)C(C)(C)/C=C/[C@@H](C)C(=O)[C@@]2(OC(C)=O)C[C@@](C)(OC(C)=O)[C@H](OC(C)=O)[C@@H]2[C@H]1OC(C)=O`, the Ratio is recorded as 23.8 in data set [1] and 36.4 in data set [6]. The inhibition of growth at 10 µg/mL in the data set on MCF7 [2] was 3.6%; in the data set with HeLa [7] it was 6.4%; in the data set with Ishikawa [8], 17.5%. In addition, the results for the inhibition of growth at 30 µg/mL in the data set on HeLa [3], with Ishikawa [4] and in the data set with MCF7 [5] were 1.1%, 26.6% and 16.7%, respectively.

For the compound `C=C1[C@H](OC(=O)C(C)C)C[C@@H](OC(=O)c2cccnc2)C(C)(C)/C=C/[C@@H](C)C(=O)[C@@]2(OC(C)=O)C[C@H](C)[C@H](OC(C)=O)[C@@H]2[C@H]1OC(C)=O`, the values for the Ratio in data set [1] and in data set [6] were 16.6 and 119.9, respectively. Besides, the inhibition of growth at 10 µg/mL with MCF7 [2] is 18.5%; in the data set on HeLa [7], 18.3%; in the data set with Ishikawa [8], 5.9%. Also, the inhibition of growth at 30 µg/mL with HeLa [3] worked out at 4.5%; with Ishikawa [4], 16.4%; in the data set with MCF7 [5], 14.4%.

Take `C=C1[C@H](OC(C)=O)C[C@@H](OC(=O)c2cccnc2)C(C)(C)/C=C/[C@@H](C)C(=O)[C@@]2(OC(C)=O)C[C@@](C)(OC(C)=O)[C@H](OC(C)=O)[C@@H]2[C@H]1OC(C)=O`: the Ratio is reported as 1.7 in data set [1] and 2.3 in data set [6]. The values for the inhibition of growth at 10 µg/mL in the data set with MCF7 [2], in the data set on HeLa [7] and in the data set on Ishikawa [8] were 20.3%, 13.9% and 8.1%, respectively. Besides, the inhibition of growth at 30 µg/mL in the data set on HeLa [3] was 17.9%; with Ishikawa [4], 13.9%; in the data set on MCF7 [5] it was 36.3%.

On to `CC(=O)O[C@H]1[C@H]2OC(=O)CC[C@](O)([C@@H]1OC(=O)C(C)C)[C@H](OC(C)=O)[C@H]1[C@@H](OC(C)=O)[C@](C)(OC(C)=O)C[C@]1(OC(C)=O)C(=O)[C@H](C)[C@H]1O[C@@H]1C2(C)C`, for which the figures for the Ratio in data set [1] and in data set [6] were 5.9 and 17.5, respectively. The inhibition of growth at 10 µg/mL in the data set on MCF7 [2] is 24.8%; in the data set on HeLa [7], 5.3%; in the data set with Ishikawa [8], 31.5%. The inhibition of growth at 30 µg/mL in the data set with HeLa [3] amounted to 20.8%; in the data set on Ishikawa [4], 33%; in the data set on MCF7 [5] it was 29.2%.

Take `C=C1[C@H](OC(=O)C(C)C)[C@@H](OC(C)=O)[C@@H](OC(C)=O)C(C)(C)/C=C/[C@@H](C)C(=O)[C@@]2(OC(C)=O)C[C@@](C)(OC(C)=O)[C@H](OC(C)=O)[C@@H]2[C@H]1OC(C)=O`: the Ratio in data set [1] is reported as 5.5; in data set [6], 14.8. Further, the inhibition of growth at 10 µg/mL in the data set on MCF7 [2] came to 8.7%; in the data set with HeLa [7], 2.9%; with Ishikawa [8] it was 21.4%. In addition, the inhibition of growth at 30 µg/mL in the data set with HeLa [3] was found to be 10.9%; in the data set with Ishikawa [4], 17.1%; with MCF7 [5], 23.3%.

With `C=C1[C@H](OC(C)=O)CC(=O)C(C)(C)/C=C/[C@@H](C)C(=O)[C@@]2(OC(C)=O)C[C@@](C)(OC(C)=O)[C@H](OC(C)=O)[C@@H]2[C@H]1OC(C)=O` [ESULATIN B], the Ratio was 2.6 in data set [1] and 7.8 in data set [6]. Further, the inhibition of growth at 10 µg/mL is 29.9% in the data set with MCF7 [2], 17.3% in the data set on HeLa [7] and 11.6% with Ishikawa [8]. For the same compound, the inhibition of growth at 30 µg/mL in the data set with HeLa [3] is 36.3%; in the data set with Ishikawa [4], 35%; in the data set on MCF7 [5] it was 43.3%.

For the compound `C=C1[C@H](OC(C)=O)C[C@@H](OC(C)=O)C(C)(C)/C=C/[C@@H](C)C(=O)[C@@]2(OC(C)=O)C[C@@](C)(OC(C)=O)[C@H](OC(C)=O)[C@@H]2[C@H]1OC(C)=O` [ESULATIN D], the Ratio in data set [1] is listed as 4.6; in data set [6], 15.2. Besides, the inhibition of growth at 10 µg/mL with MCF7 [2] was 9.5%; in the data set on HeLa [7], 11.4%; with Ishikawa [8], 29.4%. Further, the inhibition of growth at 30 µg/mL with HeLa [3] came out at 26.7%; in the data set with Ishikawa [4], 29.9%; in the data set with MCF7 [5] it was 13.5%.

In the case of `C=C1/C=C\C(=O)C(C)(C)/C=C/[C@@H](C)C(=O)[C@@]2(OC(C)=O)C[C@@](C)(OC(C)=O)[C@H](OC(C)=O)[C@@H]2[C@H]1OC(C)=O` [ESULATIN E], the results for the inhibition of growth at 10 µg/mL in the data set with MCF7 [2], in the data set on HeLa [7] and in the data set on Ishikawa [8] were 30.4%, 19.5% and 35.6%, respectively. For the same compound, the results for the inhibition of growth at 30 µg/mL in the data set with HeLa [3], in the data set on Ishikawa [4] and in the data set with MCF7 [5] were 58.1%, 54.1% and 61.4%, respectively.

As for `C=C1[C@H](OC(C)=O)CC(=O)C(C)(C)/C=C/[C@@H](C)C(=O)[C@@]2(OC(C)=O)C[C@@](C)(OC(=O)c3ccccc3)[C@H](OC(C)=O)[C@@H]2[C@H]1OC(C)=O` [ESULATIN I], the Ratio in data set [1] is listed as 3.9; in data set [6], 19.9. For the same compound, the inhibition of growth at 10 µg/mL was 12.7% with MCF7 [2], 15.4% in the data set with HeLa [7] and 8% with Ishikawa [8]. Moreover, the inhibition of growth at 30 µg/mL in the data set on HeLa [3] is 23.8%; in the data set on Ishikawa [4], 29.4%; with MCF7 [5], 60.1%.

For `C=C1[C@H](OC(C)=O)C[C@@H](OC(=O)c2cccnc2)C(C)(C)/C=C/[C@@H](C)C(=O)[C@@]2(OC(C)=O)C[C@@](C)(OC(=O)c3cccnc3)[C@H](OC(C)=O)[C@@H]2[C@H]1OC(C)=O` [ESULATIN K], the figures for the Ratio in data set [1] and in data set [6] were 7.2 and 19.8, respectively. In addition, the inhibition of growth at 10 µg/mL with MCF7 [2] amounted to 1.3%; in the data set on HeLa [7] it was 0.5%; in the data set with Ishikawa [8], 7.5%. Moreover, the inhibition of growth at 30 µg/mL in the data set on HeLa [3] was determined as 0.6%; with Ishikawa [4], 0.1%; in the data set on MCF7 [5] it was 21.3%.

Turning to `C=C1[C@H](OC(C)=O)C[C@@H](OC(=O)c2cccnc2)[C@](C)(OC(C)=O)C/C=C/[C@@H](C)C(=O)[C@@]2(OC(C)=O)C[C@@](C)(OC(=O)c3cccnc3)[C@H](OC(C)=O)[C@@H]2[C@H]1OC(C)=O` [EUPHOSALICIN], the Ratio is given as 1.9 in data set [1] and 12.3 in data set [6]. Further, the inhibition of growth at 10 µg/mL in the data set with MCF7 [2] is 6.3%; in the data set with HeLa [7], 14.5%; in the data set on Ishikawa [8], 0.9%. In addition, the figures for the inhibition of growth at 30 µg/mL in the data set with HeLa [3], in the data set on Ishikawa [4] and in the data set with MCF7 [5] were 18.1%, 7.6% and 20%, respectively.
